In ChEMBL document CHEMBL1139166, “Synthesis and in vitro evaluation of tetrahydroisoquinolinyl benzamides as ligands for sigma receptors” (Bioorg Med Chem Lett, 2007):

How the values were obtained:
[1] = Displacement of [3H]DTG from sigma 2 receptor in guinea pig brain membrane; type: cell membranes, Cavia porcellus
Outline: (§1)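 Male guinea pig brain membranes (0.25 mg protein) were incubated with 3.0 nM [3H]DTG plus 200 nM (+)-pentazocine as sigma1 mask. Buffer was 50 mM Tris-HCl, pH 8.0, and incubation was 120 min at 25 °C. DTG (100 µM) defined nonspecific binding. Ten log-spaced test concentrations were used. Filters were PEI-soaked GF/B, read by scintillation counting. Ki given as mean ± SEM, n = 3–5.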

[2] = Displacement of [3H]DTG from sigma 2 receptor in guinea pig brain membrane at pH 8.0 at 25 degC; type: cell membranes, Cavia porcellus; outline: as §1
[3] = molecular target: T1, Sigma non-opioid intracellular receptor 1 (Cavia porcellus, UniProt Q60492); experiment: Displacement of [3H](+)-pentazocine from sigma 1 receptor in guinea pig brain membrane at pH 8.0 at 25 degC; type: cell membranes
Outline: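 This alternative sigma1 regimen used guinea pig brain membranes with 3.0 nM [3H](+)-pentazocine in pH 8.0 buffer. Incubation was 120 min at 25 °C. Nonspecific binding was defined with 10 µM (+)-pentazocine. Bound ligand was separated by filtration and counted by scintillation.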

Cavia porcellus = species: Cavia porcellus; experiment: Selectivity for sigma 2 receptor over sigma 1 receptor in guinea pig brain membrane; type: cell membranes
Outline: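 Selectivity is the ratio of sigma1 Ki to sigma2 Ki. Sigma1 Ki came from [3H](+)-pentazocine competition and sigma2 Ki from [3H]DTG competition with (+)-pentazocine mask, both in male guinea pig brain membranes.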

[4] = molecular target: T1, Sigma non-opioid intracellular receptor 1; experiment: Displacement of [3H](+)-pentazocine from sigma 1 receptor in guinea pig brain membrane; type: cell membranes
Outline: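 Male guinea pig brain membranes (0.25 mg protein) were incubated with 1.0 nM [3H](+)-pentazocine in 50 mM Tris-HCl (pH 7.4, 25 °C) for 150 min at 37°C. Haloperidol (1.0 µM) defined nonspecific binding. Ten log-spaced test concentrations were used, in water with 0.1% HOAc/1.0% EtOH. Bound radioactivity was collected on PEI-soaked GF/B filters and counted by scintillation.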

T1 sequence (Q60492 whole entry): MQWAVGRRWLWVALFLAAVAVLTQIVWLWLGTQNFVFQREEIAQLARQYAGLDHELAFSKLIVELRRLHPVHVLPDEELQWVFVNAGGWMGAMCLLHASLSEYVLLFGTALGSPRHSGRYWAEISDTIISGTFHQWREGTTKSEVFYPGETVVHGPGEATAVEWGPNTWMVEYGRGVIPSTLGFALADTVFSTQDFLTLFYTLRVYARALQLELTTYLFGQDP

Row | SMILES | Ki [1] [µM] | IC50 [2] [µM] | IC50 [3] [µM] | Ratio Ki (Cavia porcellus) | Ki [4] [µM]
1 | COc1cc2c(cc1OC)CN(CCCCNC(=O)c1cc(Br)cc(OC)c1OC)CC2 | 0.0027 | 0.003 | 1.89 |  | 
2 | COc1cc(Br)cc(C(=O)NCCCCN2CCc3cc4c(cc3C2)OCO4)c1OC | 0.0207 |  |  | 4 | 0.0822
3 | COc1ccc(CCNCCCCNC(=O)c2cc(Br)cc(OC)c2OC)cc1OC | 4.62 |  |  | 0.2 | 0.88
4 | COc1cc(Br)cc(C(=O)NCCCCN2CCc3cc4c(cc3C2)OCCCO4)c1OC | 0.0326 |  |  | 44 | 1.43
5 | COc1cc(Br)cc(C(=O)NCCCCN2CCc3cc4c(cc3C2)OCCO4)c1OC | 0.0217 |  |  | 16 | 0.338
